For data set [1], the target named is T1, Tyrosine-protein phosphatase non-receptor type 1 (Homo sapiens) (UniProt P18031).
T1 sequence (whole entry): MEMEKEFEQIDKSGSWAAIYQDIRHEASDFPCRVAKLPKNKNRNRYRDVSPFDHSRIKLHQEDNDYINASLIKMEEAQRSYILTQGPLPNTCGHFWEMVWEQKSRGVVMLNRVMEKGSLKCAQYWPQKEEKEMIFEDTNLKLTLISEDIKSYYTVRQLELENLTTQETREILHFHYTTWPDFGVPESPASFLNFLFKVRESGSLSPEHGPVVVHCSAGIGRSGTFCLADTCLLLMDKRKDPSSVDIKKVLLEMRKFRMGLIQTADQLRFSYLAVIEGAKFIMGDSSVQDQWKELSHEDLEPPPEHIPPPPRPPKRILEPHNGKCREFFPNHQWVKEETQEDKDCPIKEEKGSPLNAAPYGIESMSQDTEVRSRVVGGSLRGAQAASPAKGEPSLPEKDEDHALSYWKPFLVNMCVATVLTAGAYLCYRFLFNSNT
The data set is described as follows: Inhibition of PTP1B (unknown origin) at 30 uM using p-nitrophenyl phosphate as substrate measured after 30 mins. The gist of the method:
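30 nM PTP1B with 2 mM pNPP in 50 mM MOPS buffer, pH 6.5, with or without compound, 37 °C for 30 min. Stopped with 1 M NaOH; released pNP read at 405 nm absorbance. Oleanolic acid as positive control; IC50 from sigmoidal variable-slope dose-response fit.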

A further data set has as its system RPMI-8226. As to the kind of experiment: Cytotoxicity against human RPMI8226 cells at 30 uM after 48 hrs by MTS assay. The data set is classed as cell-based. The note with it: rpmi-8226, 48 h. Put shortly:
(§1)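 Cells seeded in 96-well plates and grown 24 h, then treated 48 h with compound dissolved in DMSO at a 30 μM working concentration. MTS (20 μL) added and incubated 2 h at 37 °C for viability read-out; method described as MTT assay.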

A further data set deals with HeLa. The data set is described as follows: Cytotoxicity against human HeLa cells at 30 uM after 48 hrs by MTS assay. The data set is classed as cell-based. The gist of the method:
as §1
(Formazan colour is commonly taken as a measure of viable cells.)

The next data set concerns HepG2. The data set is described as follows: Cytotoxicity against human HepG2 cells at 30 uM after 48 hrs by MTS assay. The data set is classed as cell-based. The following applies: hepg2, 48 h. The gist of the method:
as §1

In another data set the test system is HL-60. As to the kind of experiment: Cytotoxicity against human HL60 cells at 30 uM after 48 hrs by MTS assay. It is filed as cell-based. The following applies: hl-60, 48 h. Put shortly: as §1
Data set [2] addresses T2, Tyrosine-protein phosphatase non-receptor type 1 (Homo sapiens, UniProt P18031).
T2 sequence (P18031 whole entry): T1 sequence (whole entry)
The data set is described as follows: Inhibition of PTP1B (unknown origin) using p-nitrophenyl phosphate as substrate measured after 30 mins.

The source made the active and inactive calls. No cut-off for these calls is given here.

In the case of `C=C1CCC[C@H]2[C@]3(C)Cc4oc(=O)cc(OC)c4[C@]3(C)CC[C@]12C`, the inhibition entry in data set [1] is “inactive”. Also, the Activity result in the data set on RPMI-8226, in the data set on HeLa, with HepG2 and with HL-60 was “Non-Toxic” each time.

The IC50 is the point on the concentration scale where inhibition reaches its midpoint. On to `C=C1CCC[C@H]2[C@](C)(Cc3c(O)c(O)cc4nc(C)oc34)[C@@H](C)CC[C@]12C`, for which the concentration for half-maximal inhibition (IC50) in data set [2] was found to be 4.8 µM. The Activity result in the data set with RPMI-8226, in the data set with HeLa, with HepG2 and with HL-60 was “Non-Toxic” each time.

Turning to `C=C1CCC[C@H]2[C@](C)(Cc3c(O)c(O)cc4ncoc34)[C@@H](C)CC[C@]12C` [NAKIJINOL B], the inhibition entry in data set [1] is “inactive”. Further, the Activity entry in the data set on RPMI-8226, with HeLa, in the data set with HepG2 and in the data set on HL-60 was “Non-Toxic” throughout.

As for `C=C1CCC[C@@]23OC4=C(C[C@]2(C)[C@@H](C)CC[C@]13C)C(=O)C(OC)=CC4=O`, in data set [1], the inhibition entry was “inactive”. For the same compound, the Activity result in the data set with RPMI-8226, in the data set on HeLa, in the data set on HepG2 and in the data set on HL-60 was “Non-Toxic” each time.

Values taken from ChEMBL document CHEMBL4130395, “Meroterpenoids with Protein Tyrosine Phosphatase 1B Inhibitory Activity from a Hyrtios sp. Marine Sponge” (J Nat Prod, 2017).
